Laboratory results published in ChEMBL document CHEMBL4017520, “Discovery, Structure-Activity Relationship, and Antiparkinsonian Effect of a Potent and Brain-Penetrant Chemical Series of Positive Allosteric Modulators of Metabotropic Glutamate Receptor 4” (J Med Chem, 2017).
Blank lines part the entries; values can stand above or below the molecule they belong to. Active and inactive are the calls of the source. The calls are words filed in the database; no cut-off is given here.

How the values were obtained:
[1] = target: Amine oxidase [flavin-containing] A (Homo sapiens, UniProt P21397); test: Activity at MAO-A (unknown origin) up to 10 uM; format: ADME
[2] = target: T1, Metabotropic glutamate receptor 4 (Homo sapiens, UniProt Q14833); test: Positive allosteric modulation of recombinant human mGlu4 receptor expressed in HEK293 cells co-expressing chimeric G protein assessed as increase in glutamate-induced calcium flux after 10 mins by Fluo4-AM dye based fluorescence assay; format: functional, cell-based
Homo sapiens [3] = species on record: Homo sapiens; test: Selectivity ratio of compound effect for positive allosteric modulation of recombinant human mGlu4 receptor to compound effect for agonist activity at human mGlu7 receptor
[4] = Ratio of drug level in Sprague-Dawley rat brain to plasma at 1 mg/kg, iv after 1 hr post dose administered as single dose by LC-MS/MS analysis; format: ADME, organism-based; conditions: read-out: BPR
Procedure, shortened: (§1)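 Single iv dose, 1 mg/kg in rat or 2 mg/kg in mouse; plasma PK parameters derived; brain/plasma ratio taken at 1 h postdose (rat) or 30 min postdose (mouse). Mean of 3 rats; 2 mice for mouse Cmax and brain/plasma.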

[5] = target: Metabotropic glutamate receptor 4 (Rattus norvegicus, UniProt P31423); test: Positive allosteric modulation of rat mGlu4 receptor expressed in HEK293 cells co-expressing Gi/Gq assessed as increase in glutamate-induced calcium flux preincubated for 10 mins followed by glutamate addition measured for 3 mins by Fluo4-AM dye based fluorescence assay; format: functional, cell-based
[6] = Half life in Sprague-Dawley rat at 1 mg/kg, iv administered as single dose by LC-MS/MS analysis; format: ADME, organism-based; conditions: in vivo; procedure, shortened: as §1
[7] = Cmax in Sprague-Dawley rat at 1 mg/kg, iv administered as single dose by LC-MS/MS analysis; format: ADME, organism-based; parameters: dose 1 mg/kg, route intravenous; conditions: in vivo
[8] = Plasma clearance in Sprague-Dawley rat at 1 mg/kg, iv administered as single dose by LC-MS/MS analysis; format: ADME, organism-based; procedure, shortened: as §1
Rattus norvegicus [9] = species on record: Rattus norvegicus; test: Activity at kainate glutamate receptor in rat cerebral cortex at 10 uM
Procedure, shortened: (§2)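 Inhibition of orthosteric ligand binding to NMDA, AMPA and kainate receptors on rat cerebral cortex membranes, tested up to 10 μM.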

[10] = Activity at COMT (unknown origin) up to 10 uM; format: ADME; conditions: human
Homo sapiens [11] = species on record: Homo sapiens; test: Selectivity ratio of compound effect for positive allosteric modulation of recombinant human mGlu4 receptor to compound effect for agonist activity at human mGlu8 receptor
Rattus norvegicus [12] = species on record: Rattus norvegicus; test: Activity at AMPA glutamate receptor in rat cerebral cortex at 10 uM; procedure, shortened: as §2
Rattus norvegicus [13] = species on record: Rattus norvegicus; test: Activity at NMDA glutamate receptor in rat cerebral cortex at 10 uM; procedure, shortened: as §2
[14] = Tmax in Sprague-Dawley rat plasma at 10 mg/kg, po administered as single dose by LC-MS/MS analysis; format: ADME, organism-based
Procedure, shortened: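 Single-dose plasma PK after ip (10 or 30 mg/kg) or oral (10 mg/kg) dosing in rats, and oral 10 mg/kg dosing in mice. […] Values are mean ±SEM of 3 rats or 2 mice.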

[15] = Drug uptake in Sprague-Dawley rat brain at 10 mg/kg, po after 60 mins post dose administered as single dose by LC-MS/MS analysis; format: ADME, organism-based; conditions: read-out: Drug uptake
Procedure, shortened: (§3)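 Rats given a single oral dose of 10 mg/kg. Brain concentrations were measured at 30, 60 and 90 min postdose, and brain AUC0–inf was determined. Values are the mean of three rats. Lower limit of quantification was 1 ng/mL.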

Homo sapiens [16] = species on record: Homo sapiens; test: Selectivity ratio of compound effect for positive allosteric modulation of recombinant human mGlu4 receptor to compound effect for activity at human mGlu6 receptor
[17] = Ratio of drug level in Sprague-Dawley rat brain to plasma at 25 mg/kg, po administered as single dose by LC-MS/MS analysis; format: ADME, organism-based; conditions: read-out: BPR
Procedure, shortened: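 Sprague−Dawley rats dosed orally at 25 mg/kg in water; plasma and brain concentrations followed over time to derive brain/plasma ratio.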

[18] = target: Amine oxidase [flavin-containing] B (Homo sapiens, UniProt P27338); test: Activity at MAO-B (unknown origin) up to 10 uM; format: ADME
[19] = Volume of distribution in Sprague-Dawley rat at 1 mg/kg, iv administered as single dose by LC-MS/MS analysis; format: ADME, organism-based; conditions: in vivo
Procedure, shortened: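 Single intravenous dose: rats 1 mg/kg, mice 2 mg/kg. Plasma concentration–time data yielded Cmax, t1/2, AUC0−∞, plasma clearance and volume of distribution. Values are mean ±SEM of 3 animals.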

[20] = target: T1, Metabotropic glutamate receptor 4; test: Positive allosteric modulation of recombinant human mGlu4 receptor expressed in HEK293 cells co-expressing chimeric Gi/Gq protein assessed as fold shift of glutamate potency at 3 uM after 10 mins by Fluo4-AM dye based fluorescence assay relative to control
[21] = AUC (0 to infinity) in Sprague-Dawley rat at 1 mg/kg, iv administered as single dose by LC-MS/MS analysis; format: ADME, organism-based; parameters: dose 1 mg/kg, route intravenous, time infinity; conditions: in vivo
[22] = Cmax in Sprague-Dawley rat plasma at 10 mg/kg, po administered as single dose by LC-MS/MS analysis; format: ADME, organism-based; parameters: dose 10 mg/kg, route oral
Procedure, shortened: (§4)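 Rats given a single oral dose of 10 mg/kg. The first plasma sample was taken at 15 min, and sampling continued to 24 h postdose. Brain was sampled at 30 min. Values are the mean (±SEM) of 3 rats.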

[23] = target: T1, Metabotropic glutamate receptor 4; test: Positive allosteric modulation of recombinant human mGlu4 receptor expressed in HEK293 cells co-expressing chimeric Gi/Gq assessed as increase in EC20 glutamate-induced calcium flux at 15 uM preincubated for 10 mins followed by glutamate addition measured for 3 mins by Fluo4-AM dye based fluorescence assay relative to control; format: functional, cell-based
[24] = target: T1, Metabotropic glutamate receptor 4; test: Positive allosteric modulation of recombinant human mGlu4 receptor expressed in HEK293 cells co-expressing Gi/Gq assessed as increase in glutamate-induced calcium flux preincubated for 10 mins followed by glutamate addition measured for 3 mins by Fluo4-AM dye based fluorescence assay; format: functional, cell-based; conditions: read-out: EC50
[25] = target: T1, Metabotropic glutamate receptor 4; test: Positive allosteric modulation of recombinant human mGlu4 receptor expressed in HEK293 cells co-expressing chimeric G protein assessed as increase in EC20 glutamate-induced […]; format: functional, cell-based
[26] = Drug uptake in Sprague-Dawley rat brain at 10 mg/kg, po after 30 mins post dose administered as single dose by LC-MS/MS analysis; format: ADME, organism-based; conditions: read-out: Drug uptake; procedure, shortened: as §4
Brain = test: AUC (0 to infinity) in Sprague-Dawley rat brain at 10 mg/kg, po administered as single dose by LC-MS/MS analysis; format: ADME, organism-based; parameters: dose 10 mg/kg, time infinity, route oral; conditions: in vivo; procedure, shortened: as §3
[27] = Ratio of AUC (0 to infinity) in Sprague-Dawley rat brain to plasma at 10 mg/kg, po administered as single dose by LC-MS/MS analysis; format: ADME, organism-based; conditions: read-out: Ratio AUC
[28] = Drug uptake in Sprague-Dawley rat brain at 10 mg/kg, po after 90 mins post dose administered as single dose by LC-MS/MS analysis; format: ADME, organism-based; conditions: read-out: Drug uptake; procedure, shortened: as §3
[29] = AUC (0 to infinity) in Sprague-Dawley rat plasma at 10 mg/kg, po administered as single dose by LC-MS/MS analysis; format: ADME, organism-based; parameters: dose 10 mg/kg, time infinity, route oral; procedure, shortened: as §4
Rattus norvegicus [30] = species on record: Rattus norvegicus; test: Protection against 6-OHDA induced parkinsonian motor deficit in Sprague-Dawley rat after 28 days post surgery; format: functional
Rattus norvegicus [31] = test: Toxicity in 6-OHDA induced parkinsonian motor deficit Sprague-Dawley rat model assessed as induction of dyskinesia at 20 mg/kg, ip; format: organism-based; conditions: in vivo
Rattus norvegicus [32] = test: Toxicity in 6-OHDA induced parkinsonian motor deficit Sprague-Dawley rat model assessed as induction of overacting rearing behavior at 20 mg/kg, ip; format: organism-based; conditions: in vivo

T1 sequence (Q14833 whole entry): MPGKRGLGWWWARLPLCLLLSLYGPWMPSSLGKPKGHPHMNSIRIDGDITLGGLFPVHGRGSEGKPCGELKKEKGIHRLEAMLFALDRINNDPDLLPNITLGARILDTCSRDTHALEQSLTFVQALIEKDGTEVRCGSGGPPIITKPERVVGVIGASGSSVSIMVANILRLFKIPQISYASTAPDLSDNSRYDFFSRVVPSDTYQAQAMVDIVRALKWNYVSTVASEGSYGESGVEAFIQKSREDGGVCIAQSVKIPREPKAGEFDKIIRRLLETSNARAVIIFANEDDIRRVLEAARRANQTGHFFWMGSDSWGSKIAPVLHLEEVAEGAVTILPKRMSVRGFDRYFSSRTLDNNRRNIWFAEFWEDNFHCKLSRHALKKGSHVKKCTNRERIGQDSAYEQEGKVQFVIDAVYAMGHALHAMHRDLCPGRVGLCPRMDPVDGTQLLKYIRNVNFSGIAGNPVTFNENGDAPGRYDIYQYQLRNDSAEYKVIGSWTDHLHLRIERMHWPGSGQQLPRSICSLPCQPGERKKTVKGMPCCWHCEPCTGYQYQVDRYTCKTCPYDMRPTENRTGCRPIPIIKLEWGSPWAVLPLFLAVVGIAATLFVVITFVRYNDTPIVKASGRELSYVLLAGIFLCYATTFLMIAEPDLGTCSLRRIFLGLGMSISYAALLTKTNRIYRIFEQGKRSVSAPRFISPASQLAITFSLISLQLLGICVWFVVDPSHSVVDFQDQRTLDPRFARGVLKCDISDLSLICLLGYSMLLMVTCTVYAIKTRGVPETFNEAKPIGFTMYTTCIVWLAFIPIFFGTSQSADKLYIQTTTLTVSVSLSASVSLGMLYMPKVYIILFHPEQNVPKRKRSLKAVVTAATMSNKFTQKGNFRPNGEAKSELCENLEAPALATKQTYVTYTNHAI
Chain of Metabotropic glutamate receptor 4 (Rattus norvegicus, UniProt P31423) (P31423 whole entry): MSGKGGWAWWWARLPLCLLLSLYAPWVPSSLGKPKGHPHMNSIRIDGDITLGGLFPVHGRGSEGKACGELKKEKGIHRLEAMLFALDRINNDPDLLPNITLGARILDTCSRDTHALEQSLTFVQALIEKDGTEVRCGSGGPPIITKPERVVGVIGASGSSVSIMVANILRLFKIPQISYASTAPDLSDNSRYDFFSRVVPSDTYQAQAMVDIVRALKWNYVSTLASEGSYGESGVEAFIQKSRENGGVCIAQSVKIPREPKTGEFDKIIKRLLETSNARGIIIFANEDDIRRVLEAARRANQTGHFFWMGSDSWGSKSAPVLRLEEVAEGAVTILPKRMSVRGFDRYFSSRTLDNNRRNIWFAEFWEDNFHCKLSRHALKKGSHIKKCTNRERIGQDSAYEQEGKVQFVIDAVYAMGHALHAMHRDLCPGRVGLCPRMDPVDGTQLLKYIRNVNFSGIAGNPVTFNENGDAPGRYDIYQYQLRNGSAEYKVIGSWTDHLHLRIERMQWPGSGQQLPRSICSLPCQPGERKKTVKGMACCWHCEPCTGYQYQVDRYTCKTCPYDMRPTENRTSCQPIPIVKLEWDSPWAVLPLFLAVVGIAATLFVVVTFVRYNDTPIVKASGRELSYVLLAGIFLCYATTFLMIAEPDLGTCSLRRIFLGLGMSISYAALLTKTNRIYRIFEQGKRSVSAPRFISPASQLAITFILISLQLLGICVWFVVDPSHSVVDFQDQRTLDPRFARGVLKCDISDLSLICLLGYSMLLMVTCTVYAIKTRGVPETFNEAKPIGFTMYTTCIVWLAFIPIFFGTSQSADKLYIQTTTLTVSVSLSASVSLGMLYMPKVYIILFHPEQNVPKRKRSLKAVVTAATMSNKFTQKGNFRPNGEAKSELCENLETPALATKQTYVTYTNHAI
Chain of Amine oxidase [flavin-containing] A (P21397 whole entry): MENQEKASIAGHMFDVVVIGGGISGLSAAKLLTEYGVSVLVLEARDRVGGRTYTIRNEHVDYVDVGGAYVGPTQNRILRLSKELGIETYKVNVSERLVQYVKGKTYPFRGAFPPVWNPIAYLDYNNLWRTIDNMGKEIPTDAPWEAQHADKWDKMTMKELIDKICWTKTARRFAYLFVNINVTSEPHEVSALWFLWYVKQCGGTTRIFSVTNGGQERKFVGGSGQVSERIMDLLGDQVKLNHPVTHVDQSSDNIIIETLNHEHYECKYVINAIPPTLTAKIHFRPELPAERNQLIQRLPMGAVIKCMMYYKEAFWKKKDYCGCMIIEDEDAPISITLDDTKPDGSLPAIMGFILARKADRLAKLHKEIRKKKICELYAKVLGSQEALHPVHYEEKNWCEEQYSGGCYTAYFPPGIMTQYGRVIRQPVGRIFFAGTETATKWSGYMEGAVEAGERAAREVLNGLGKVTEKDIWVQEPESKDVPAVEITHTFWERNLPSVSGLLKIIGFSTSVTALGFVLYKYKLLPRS
Chain of Amine oxidase [flavin-containing] B (P27338 whole entry): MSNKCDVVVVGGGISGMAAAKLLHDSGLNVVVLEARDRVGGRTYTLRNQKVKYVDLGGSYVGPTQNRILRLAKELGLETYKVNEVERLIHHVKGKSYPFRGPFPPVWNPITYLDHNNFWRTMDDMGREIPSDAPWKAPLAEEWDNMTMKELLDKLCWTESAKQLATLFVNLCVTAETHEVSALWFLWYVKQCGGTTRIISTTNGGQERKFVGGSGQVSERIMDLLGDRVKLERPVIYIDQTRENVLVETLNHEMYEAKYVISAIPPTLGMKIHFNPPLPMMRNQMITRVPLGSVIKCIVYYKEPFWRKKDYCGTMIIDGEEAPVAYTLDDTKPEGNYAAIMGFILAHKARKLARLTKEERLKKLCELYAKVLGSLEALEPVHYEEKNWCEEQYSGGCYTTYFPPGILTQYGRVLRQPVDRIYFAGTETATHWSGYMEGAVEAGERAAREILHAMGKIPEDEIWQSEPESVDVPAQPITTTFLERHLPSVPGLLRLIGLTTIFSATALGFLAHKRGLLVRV

Activity [1]: Not Active | EC50 [2]: 79 nM | Selectivity ratio (Homo sapiens [3]): 110 | Kp at 1 h [4]: 8.4 | EC50 [5]: 47 nM | half-life [6]: 54 min | Cmax [7]: 325 ng/mL | clearance [8]: 104 mL/min/kg | Activity (Rattus norvegicus [9]): inactive | Activity [10]: Not Active | Selectivity ratio (Homo sapiens [11]): 50 | Activity (Rattus norvegicus [12]): inactive | Activity (Rattus norvegicus [13]): inactive | Tmax [14]: 1.17 h | concentration at 1 h [15]: 785 ng/g | Selectivity ratio (Homo sapiens [16]): 15 | Kp [17]: ≤ 13.5 | Activity [18]: Not Active | Vd [19]: 8.02 L/kg | fold change (FC) [20]: 10 | AUC(0-inf) [21]: 163 ng·h/mL | Cmax [22]: 94 ng/mL | Emax [23]: 32% | EC50 [24]: 79 nM | Emax [25]: 70% | concentration at 0.5 h [26]: 458 ng/g | AUC (Brain): 2713 ng·h/g | Kp [27]: 6.6 | concentration at 1.5 h [28]: 818 ng/g | AUC(0-inf) [29]: 432 ng·h/mL
Structure (SMILES): O/N=c1\cc(-c2cc3sccc3cn2)oc2ccc(CCCN3CCOCC3)cc12 [FOLIGLURAX]

Structure (SMILES): N[C@@H](Cc1ccc(O)c(O)c1)C(=O)O [LEVODOPA]
Activity (Rattus norvegicus [30]): Dose-dependent effect | Activity (Rattus norvegicus [31]): Non-Toxic | Activity (Rattus norvegicus [32]): Toxic
